Apaf-1 act: activators of human Apaf-1 apoptosome, primary screen, biochemical, DEVD-Rh110 fluorescence, uHTS; Apaf-1 apoptosome caspase-3 activation; hits give low values; activity change, negative = activation, % at 20 µM; actives 0.31% (n = 330,000); Apoptotic protease-activating factor 1 (Homo sapiens), O14727;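 active means activity change at or below -40% at 20 µM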
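Material: biochemical Apaf-1 apoptosome reconstitution; Medium: 20 mM HEPES buffer, pH 7.5, containing CHAPS and BSA; Reagent: dATP, cytochrome c, and (Z-DEVD)2-Rh110 caspase-3 substrate; Times: 30 min preincubation, 50 min reaction, room temperature; Signal: Rh110 fluorescence, excitation 480 nm, emission 540 nm; Measure: Caspase-3 activity via Apaf-1.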
Rh110 act interf: Rh110 fluorescence interference by putative Apaf-1 activators, confirmation, artefact control for Apaf-1 activator project, biochemical, 20 µM; shares compounds with Apaf-1 act; quenched caspase reaction, Ex480/Em540; fluorescence interference (activity change), % at 20 µM, hits read low; 980 tested, under 10 active; AID 504616, 2011;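 active means mean activity change at or below -40% when tested at 20 µM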
Apaf-1 act conf: Apaf-1 activators, single-dose retest, confirmation, biochemical, fluorescence, DEVD-Rh110, 20 µM. shares compounds with Apaf-1 act. actives 5% (n = 980). activity change, negative = activation, % at 20 µM. reconstituted apoptosome caspase-3 activity; hits give low values;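 active means mean activity change at or below -40%, meaning activation of 40% or more, at 20 µM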
Apaf1 act interf: fluorescence interference of Apaf-1 activator hits, dose response, artefact control for Apaf-1 activator project; fluorescence interference counterscreen, Apaf-1 activator assay; 55 tested, under 10 active; AID 588592, 2011; EC50, µM; shares compounds with Apaf-1 act; call rule not given here
An asterisk follows results filed as active; · = not tested or not shown. A selection follows.

SMILES	Apaf-1 act	Rh110 act interf	Apaf-1 act conf	others
[O-]/C(=C(\C(=S)Nc1cccc2ccccc12)[n+]1ccccc1)c1ccc(Cl)s1	47.0	·	·
Cc1cc(SCC2=NNC(=O)C2)c(Cl)cc1Cl	47.1	·	·
Cc1nn2c(-c3ccncc3)nnc2c2ccccc12	73.6	·	·
CCOc1ccc(NC(=O)c2c[nH]n3c(=O)cc(C4CCN(C(=O)OC(C)(C)C)CC4)nc23)cc1	40.4	·	·
CCCCn1c(NC(=O)c2ccccc2Cl)c(C#N)c2nc3ccccc3nc21	92.7	·	·
Cc1cccc(C)c1NC(=O)Cn1cc(C=O)c2ccccc21	-251.3*	-0.5	-42.5*	Apaf1 act interf=>100
COC(=O)c1ccccc1S(=O)(=O)N1CCC(C(=O)N2CCC2)CC1	55.4	·	·
NC1=NC[C@H](Cc2ccccc2)N1CCc1cc(C(F)(F)F)cc(C(F)(F)F)c1	53.5	·	·
CCc1ccc(S(=O)(=O)/N=C2\C=C(Nc3ccc(C(=O)O)cc3)C(=O)c3ccccc32)cc1	96.4	·	·
COC(=O)CCC(=O)OC1(C)C(=O)C=C2C=C(C3CC3)N(Cc3ccccc3)C=C2C1=O (stereo unspecified)	42.2	·	·
Cc1ccc(S(=O)(=O)NCc2ccccc2)cc1C(=O)N1CCN(c2ccccc2)CC1	58.3	·	·
CC(C)Oc1ccc(C(=O)NC2(C(F)(F)F)NC(=O)N(CCCc3ccccc3)C2=O)cc1 (stereo unspecified)	-44.5*	6.4	16.6
CCC(C)NC(=O)C1CCN(S(=O)(=O)c2cccc3cccnc23)CC1 (stereo unspecified)	-456.3*	-6.5	8.7
COc1ccc(-c2csc(-c3ccc(O)cc3)n2)cc1	-115.7*	8.4	4.5
Cc1ccc2nc(/C(C#N)=C\c3ccc(N4CCOCC4)o3)[nH]c2c1	44.1	·	·
CCc1ccc(S(=O)(=O)/N=C2\C=C(Nc3cccc(C(=O)O)c3)C(=O)c3ccccc32)cc1	90.7	·	·
COc1cc(/C=C2/C(=O)N(c3ccc(C(=O)O)cc3)N=C2C)cc(OC)c1O	77.6	·	·
C#CCOCCOCCOCCNc1nc(N2CCN(C(=O)CCCCCCCCCCNC(=O)[C@@H](CCSC)n3cc(CCO)nn3)CC2)nc(N2CCN(C(=O)CCCCCCCCCCNC(=O)[C@H](CO)n3cc(CCCCCN)nn3)CC2)n1	71.1	·	·
CN1c2cccc3cccc(c23)N(C)C1(C)C	45.5	·	·
Cc1ccc(C(=O)NNc2cc(N3CCCC3)nc(N3CCCC3)n2)cc1	97.0	·	·
O=C(N/N=C/c1[nH]c2ccccc2c1Cl)c1cccc(Br)c1	-71.9*	11.6	11.4
COC(=O)C1=C(C)N(Cc2ccccc2)C(=NCCc2ccccn2)N[C@H]1c1cccc(C(F)(F)F)c1	48.4	·	·
CSc1nncc(/C(C)=N\Nc2cccc(C)c2)n1	60.5	·	·
[O-][n+]1c2ccccc2cc2ccccc21	-386.1*	-8.7	8.8
COc1ccc(C(=O)N2CCCCCC2)cc1OC1CCN(C(C)C)CC1	-68.0*	-1.4	-2.2
SMILES	Apaf-1 act	Rh110 act interf	Apaf-1 act conf	others
CCN(Cc1ccncc1)C(=O)c1ccc(Br)o1	-613.1*	-0.6	8.1
CCOC(=O)CC1C(=O)NCCN1C(=O)c1sc2ccccc2c1Cl (stereo unspecified)	-259.9*	-1.8	11.9
Cc1cccc(OCc2nc3ccccc3c(=O)n2N)c1	-91.6*	-0.6	5.3
CN(CC(=O)Nc1ccc(Cl)c(Cl)c1)C(=O)C12CC3CC(CC(C3)C1)C2	-86.3*	-4.0	19.8
Cc1cc(-c2ccccc2C(=O)NC2CCCCC2)on1	-148.5*	9.3	7.6
CCN(CC)CCN(C(=O)c1ccc(C(C)=O)cc1)c1nc2ccc(Cl)cc2s1	-328.6*	11.3	22.5
Cc1cc2cc(CNC(=O)Nc3ccc(Cl)c(Cl)c3)ccc2n1C	62.3	·	·
O=C(O)c1ccc(S(=O)(=O)/N=C2\C=C(Nc3ccccc3F)C(=O)c3ccccc32)cc1	96.3	·	·
NC(N)=NC(N)=Nc1cccc2ccccc12	82.5	·	·
CN(C)CCCNC(=O)C[C@H]1C[C@H](C(=O)N2CCCCC2)[C@@]2(CCc3ccccc3)c3[nH]c4ccc(Cl)cc4c3CCN2C1=O	73.8	·	·
COc1ccc(C(=O)NCC23C=CC(O2)C2C(=O)N(Cc4ccccc4)C(=O)C23)cc1 (stereo unspecified)	-75.2*	-1.2	15.0
CCCCCc1cc(=O)oc2c(C(CCN3CCCCC3)c3ccc4c(c3)OCO4)c(OC)cc(OC)c12 (stereo unspecified)	65.9	·	·
O=C(NCC(c1ccco1)N1CCN(c2ccc(F)cc2)CC1)c1ccc2c(c1)OCO2 (stereo unspecified)	-155.2*	-2.5	16.2
COc1cc(NC(=O)CN2C(=O)NC3(CCOc4ccccc43)C2=O)cc(OC)c1 (stereo unspecified)	58.5	·	·
COc1ccc(NC(=O)[C@@H](NC(=O)N2C[C@H]3C[C@@H](C2)c2cccc(=O)n2C3)C(C)C)cc1OC	61.7	·	·
CCCNC(=O)OC[C@H]1O[C@H](CCO/N=C(\C)CCN2CCc3nc(-c4ccccc4)c(-c4ccccc4)cc3C2)C=C[C@@H]1Oc1ccc(OC)cc1	52.8	·	·
CCN(CC)CCOc1ccc(/C(=C(\Cl)c2ccccc2)c2ccccc2)cc1	66.5	·	·
O=c1[nH]c(C(F)(F)F)nc2ccccc12	-111.9*	0.1	12.5
CCCN1CCCc2cc(CN)ccc21	83.9	·	·
CCCCOc1cc(NCc2ccccc2)c2ncn(C(C)C)c2c1	61.2	·	·
CCC(C)(C)C1CCc2c(sc(N)c2C(N)=O)C1 (stereo unspecified)	-47.9*	3.6	20.4
C[C@H](CO)N1C[C@H](C)[C@@H](CN(C)Cc2ccc(Oc3ccccc3)cc2)Oc2c(NC(=O)C3CC3)cccc2C1=O	43.4	·	·
COc1ccc(OC)c2c1sc(=NC(=O)C(C)(C)C)n2C	-370.3*	1.0	8.6
COc1ccc(C(=O)/C=C/N(C)C)cc1OC	-106.8*	3.0	7.9
C=CCn1c(N)c(C(=O)NCC2CCCO2)c2nc3ccccc3nc21 (stereo unspecified)	77.7	·	·
SMILES	Apaf-1 act	Rh110 act interf	Apaf-1 act conf	others
CN(Cc1ccc(F)cc1)C(=O)CNC(=O)c1cccs1	55.9	·	·
COc1ccc(NC(=S)Nc2cccc3ccccc23)cc1OC	82.9	·	·
CC(CNc1ccccc1O)C(=O)O (stereo unspecified)	-165.1*	4.3	-81.3*	Apaf1 act interf=>100
CSc1ccc2c(c1)C(N1CCN(C)CC1)Cc1ccccc1S2 (stereo unspecified)	47.8	·	·
Cc1ccc(S(=O)(=O)CCC(=O)NCc2ccccc2)cc1	-63.5*	3.7	8.1
Cc1ccc(-n2c(N)c(C(=O)Nc3c(C)n(C)n(-c4ccccc4)c3=O)c3nc4ccccc4nc32)cc1C	42.4	·	·
CCOC(=O)c1c(CN(C)C)n(C)c2c(O)c(N=NC(N)=O)c3ccc(Br)cc3c12	95.1	·	·
Fc1ccc(NC(=S)Nc2cccc3cnccc23)cc1	95.1	·	·
